Paper PMC5079036 (Journal of the American Heart Association: Cardiovascular …, 2016)

What was measured:
humans = settings: TRPV1 antagonist; cited from earlier work
[1] = tested on: primary neonatal cardiomyocytes (PNCMs); assay: Live cell imaging of mitochondrial membrane potential under normoxia; type: cell-based, rat
Outline: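 Neonatal rat cardiomyocytes (pups 1–3 days old) were plated on glass coverslips at 150 000 cells per dish. Cells were loaded with TMRE 150 nmol/L for 30 min at 37°C, then washed. Imaging was single-cell in a chamber at 37°C, 5% pco₂ and 21% po₂. Inhibitor (1 μmol/L) was added 10 min before the TRPV1 agonist (1 μmol/L). Images were taken every 5 min over 30 min and normalized to baseline (=1). n=3 biological replicates.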

Male Sprague‐Dawley rats = assay: In vivo myocardial infarction rodent model; set-up: species or system rat
isolated rat hearts = assay: Isolated heart model of ischemia–reperfusion injury; settings: capsaicin 0.1 μmol/L, unpaced hearts, vs vehicle DMSO; n=4

CC(=O)Nc1nc2c(Oc3cc(-c4ccc(C(F)(F)F)cc4)ncn3)cccc2s1 [AMG517]
Body temperature effect in humans (humans): caused sudden hyperthermia in humans that persisted for days

COc1cc(CNC(=O)CCCC/C=C/C(C)C)ccc1O [CAP, capsaicin]
Mitochondrial membrane potential (TMRE fluorescence) ([1]; capsaicin 0.1–10 μmol/L, 30 min, normoxia, 3 biological replicates): decreased mitochondrial membrane potential | Change in heart rate after CAP administration (Male Sprague‐Dawley rats; CAP 0.1-3.0 mg/kg iv, n=6 per group): increased heart rate when given intravenously | infarct size reduction compared with control (Male Sprague‐Dawley rats; given 5 minutes before reperfusion (CAP 0.3, CsA 2.5, V1‐cal 1 mg/kg iv)): 27% | Heart rate during first 15 minutes of infusion (isolated rat hearts): increased heart rate during the first 15 minutes of infusion

Oc1cc2c(cc1O)CN(C(=S)NCCc1ccc(Cl)cc1)CCC2 [CPZ, capsazepine]
Effect on capsaicin-induced change in mitochondrial membrane potential (TMRE) ([1]; CPZ 1 μmol/L or CsA 1 μmol/L 10 minutes prior to CAP 1 μmol/L, n=3): blocked | Effect on heart rate change afforded by capsaicin (Male Sprague‐Dawley rats; CPZ 3 mg/kg or CsA 2.5 mg/kg before capsaicin 0.3 mg/kg): reduced the change in heart rate
